The source made the active and inactive calls. Cut-off read from the data, not from the text of the source, unless noted: active = inhibition above about 30%; inactive = the rest.
Legend:
[1] = Her2 expression decrease, cell viability multiplex – SKBR3 breast tumor cells, AlphaScreen, ATP viability, primary screen (AID 461;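 active = Her2 level under about 52% in both replicate screens, with viability over 70% of control, limit read from the data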;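 for Her2 level: lower value means less Her2 protein in the cells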;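 for viability: percent of carrier control wells set as 100% viability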); details: SKBR3 Her2 protein level, 18-24 h, measured here: SKBR3 viability, ATP luminescence, at 10 µM
[2] = molecular target: Receptor tyrosine-protein kinase erbB-2 (Homo sapiens) (UniProt P04626); test: as above; details: 18-24 h, at 10 µM, stronger effect = lower value
[3] = reduced viability of SK-BR-3 breast cancer cells – cell-based, 24 h, human, pilot screen (AID 572;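 active = viability at or below 10% of carrier control in both of two separate runs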;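 note: compound exposure lasted between 18 and 24 h rather than exactly 24 h; 100% = carrier-treated control wells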); details: SK-BR-3 viability, CellTiter-Glo luminescence, at 10 µM, stronger effect = lower value
[4] = HUVEC growth inhibition – cell-based, human, primary screen (AID 575;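 active = viability at or below 30% in both replicate assays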;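 note: 100% = median of untreated cell wells with 0.1% DMSO on each plate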); details: HUVEC proliferation, CellTiter-Glo luminescence, 72 h; at 10 µM; stronger effect = lower value
In short: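 System – primary HUVEC, no more than 12 passages · Medium – Low-serum (2% FBS) EBM, supplemented · Times – 72 h exposure, 37 °C, 5% CO2, 30 min RT equilibration · Measured by – luminescent ATP assay · Read-out – % viability relative to median vehicle-well signal on each plate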

[5] = H69AR cell proliferation blockers – human, duplicate replicates, primary screen (AID 580;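 active = viability at or under a set limit in both replicates, limit being median viability minus 3 SD, cut at about 48% in these data, passing the limit was not always enough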;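 note: 100% = mean luminescence of untreated wells and 0% = no signal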); details: H69AR lung tumor cells viability, ATP luminescence, 72 h; at 10 µM; stronger effect = lower value
[6] = MRP1 drug-resistance reversers in H69AR cells – cell-based, doxorubicin co-treatment, pilot screen (AID 601;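 active = viability loss from added drug above about 55%, and viability with drug at most 40%, in both replicates, limit read from the data, passing the limit was not always enough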); details: CellTiter-Glo, 72 h, at 10 µM; for differential viability (reversal): stronger effect = higher value
[7] = yeast transport mutant growth inhibition pilot in 384-well plates, post-Golgi transport modulator project (AID 636; in the data active = inhibition above about 31%); details: absorbance 615 nm, about 18 h, stronger effect = higher value
[8] = growth suppression of yeast trafficking mutant, preliminary HTS, modulators of trafficking downstream of Golgi apparatus project, 1536-format plate, OD 615 nm (AID 637); details: yeast transport mutant growth, absorbance 615 nm, 18 h; stronger effect = higher value
[9] = H69AR cells + 2 uM doxorubicin, measured here: viability with 2 uM doxorubicin, stronger effect = lower value
[10] = H69AR cells, compound alone cytotoxicity

Receptor tyrosine-protein kinase erbB-2 (Homo sapiens), sequence (P04626 whole entry, looked up): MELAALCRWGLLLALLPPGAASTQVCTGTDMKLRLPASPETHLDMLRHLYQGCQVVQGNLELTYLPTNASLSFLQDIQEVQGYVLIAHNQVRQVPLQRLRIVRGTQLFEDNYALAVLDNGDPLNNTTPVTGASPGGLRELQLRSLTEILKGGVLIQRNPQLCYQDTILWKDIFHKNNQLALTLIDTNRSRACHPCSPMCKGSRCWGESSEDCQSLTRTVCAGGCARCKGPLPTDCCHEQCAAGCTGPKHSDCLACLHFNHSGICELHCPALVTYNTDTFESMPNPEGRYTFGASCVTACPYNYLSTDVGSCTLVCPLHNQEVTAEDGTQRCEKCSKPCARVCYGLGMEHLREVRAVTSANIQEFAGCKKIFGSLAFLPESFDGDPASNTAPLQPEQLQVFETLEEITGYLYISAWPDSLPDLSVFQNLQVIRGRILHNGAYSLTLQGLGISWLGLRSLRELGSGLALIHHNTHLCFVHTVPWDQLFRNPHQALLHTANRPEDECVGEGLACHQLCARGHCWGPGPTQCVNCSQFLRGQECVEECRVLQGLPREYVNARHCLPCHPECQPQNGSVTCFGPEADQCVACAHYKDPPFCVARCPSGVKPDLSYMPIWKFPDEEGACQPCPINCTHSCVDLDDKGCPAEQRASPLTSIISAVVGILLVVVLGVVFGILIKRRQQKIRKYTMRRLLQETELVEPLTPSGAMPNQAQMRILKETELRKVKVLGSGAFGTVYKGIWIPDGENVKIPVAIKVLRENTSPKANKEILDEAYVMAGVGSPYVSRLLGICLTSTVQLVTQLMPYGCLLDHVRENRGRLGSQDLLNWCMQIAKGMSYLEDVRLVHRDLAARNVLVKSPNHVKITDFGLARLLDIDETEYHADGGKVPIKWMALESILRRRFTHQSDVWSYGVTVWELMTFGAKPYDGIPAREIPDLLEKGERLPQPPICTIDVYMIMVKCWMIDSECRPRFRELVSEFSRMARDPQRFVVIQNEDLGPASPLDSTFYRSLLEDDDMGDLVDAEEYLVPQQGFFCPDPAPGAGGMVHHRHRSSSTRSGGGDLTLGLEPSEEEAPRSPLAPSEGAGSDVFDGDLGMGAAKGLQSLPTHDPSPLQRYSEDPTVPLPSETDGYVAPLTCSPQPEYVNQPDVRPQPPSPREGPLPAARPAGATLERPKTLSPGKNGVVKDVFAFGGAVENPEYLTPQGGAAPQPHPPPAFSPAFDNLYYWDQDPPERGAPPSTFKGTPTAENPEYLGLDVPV

Compound	viability [1] [%]	Her2 level [2]	viability [3]	viability [4]	viability [5]	differential viability (reversal) ([6]; H69AR cells + 2 uM doxorubicin)	viability [6, 9] [%]	viability [6, 10] [%]	inhibition [7]	inhibition [8]
CS(=O)(=O)Nc1ccc(C(=O)NCCc2ccccc2)cc1	96.5	94.5% (inactive)	96.5% (inactive)	102% (inactive)	98.3% (inactive)	12.9% (inactive)	85.4	98.3	-3.47% (inactive)	-3.55% (inactive)
O=C(NCCC1=CCCCC1)C1CCN(C(=O)Nc2ccccc2)CC1	106	128% (inactive)	106% (inactive)	91.3% (inactive)	101% (inactive)	5.69% (inactive)	95.7	101	-2.21% (inactive)	-2.33% (inactive)
O=C(OCC(=O)N1CCCC1)c1ccccc1OCc1ccccc1	96	79.5% (inactive)	96% (inactive)	73.2% (inactive)	99.4% (inactive)	11.1% (inactive)	88.3	99.4	-7.7% (inactive)	1.31% (inactive)
CN(C(=O)COc1cc(=O)n(C)c2ccccc12)c1ccc(Br)cc1	100	104% (inactive)	100% (inactive)	74.5% (inactive)	82.5% (inactive)	4.22% (inactive)	78.3	82.5	-1.87% (inactive)	-4.1% (inactive)
O=C1CCCC2=C1C(c1ccc(Br)cc1)c1c([nH]c(=S)[nH]c1=O)N2 (stereo not given)	84	112% (inactive)	84% (inactive)	99.3% (inactive)	91.7% (inactive)	6.69% (inactive)	85.1	91.7	-4.47% (inactive)	8.67% (inactive)
Cc1ccc(C)c(N2CCN(C(=O)c3ccc(CS(=O)(=O)c4ccccc4C)o3)CC2)c1	82	66.5% (inactive)	82% (inactive)	50.8% (inactive)	11.8% (active)	-39.1% (inactive)	50.9	11.8	-3.16% (inactive)	1.27% (inactive)
CC(=O)N(C(C)=O)c1c(C#N)c(C)n(-c2ccccc2)c1C(=O)c1ccccc1	86.5	88% (inactive)	86.5% (inactive)	78.4% (inactive)	77.9% (inactive)	-9.1% (inactive)	87	77.9	-2.53% (inactive)	-2.58% (inactive)
Cc1cccc(OCC(=O)N2CCC(N3CCCCCC3)CC2)c1	95.5	126% (inactive)	95.5% (inactive)	97.1% (inactive)	106% (inactive)	7.21% (inactive)	98.8	106	-1.45% (inactive)	-6.07% (inactive)
Cc1noc(C)c1COC(=O)c1ccccc1Oc1ccccc1	91	106% (inactive)	91% (inactive)	79.1% (inactive)	96.5% (inactive)	26.8% (inactive)	69.8	96.5	-3.25% (inactive)	-5.56% (inactive)
CCOC(=O)C1=C(c2ccccc2)NC(=O)NC1c1ccc(N(C)C)cc1 (stereo not given)	85.5	87% (inactive)	85.5% (inactive)	106% (inactive)	97.6% (inactive)	0.56% (inactive)	97	97.6	-2.08% (inactive)	14.7% (inactive)
O=S(=O)(Nc1ccn(-c2ccccc2)n1)c1ccc(Br)cc1	89	86.5% (inactive)	89% (inactive)	85.7% (inactive)	87.5% (inactive)	-6.15% (inactive)	93.7	87.5	-3.77% (inactive)	0.16% (inactive)
COC(=O)Nc1ccc(NC(C)=O)cc1	96	116% (inactive)	96% (inactive)	103% (inactive)	91% (inactive)	8.88% (inactive)	82.1	91	5.84% (inactive)	-8.36% (inactive)
Cc1ccc(C)c(NC(=O)c2ccc3c(c2)N(Cc2ccc(F)cc2)C(=O)CS3=O)c1 (stereo not given)	85.5	102% (inactive)	85.5% (inactive)	95.2% (inactive)	97.1% (inactive)	3.96% (inactive)	93.1	97.1	-1.6% (inactive)	-0.66% (inactive)
COc1ccc(CN2C(=O)c3cccnc3C2Nc2cc(Cl)ccc2OC)cc1 (stereo not given)	84.5	110% (inactive)	84.5% (inactive)	85% (inactive)	93.2% (inactive)	0.7% (inactive)	92.5	93.2	2.67% (inactive)	-1.8% (inactive)
Cn1nc(C(=O)Nc2cccc(C(F)(F)F)c2)ccc1=O	95.5	92% (inactive)	95.5% (inactive)	107% (inactive)	91.5% (inactive)	6.87% (inactive)	84.7	91.5	-3.29% (inactive)	1.45% (inactive)
COc1ccc2c(C(F)(F)F)cc(=O)oc2c1C	92	99.5% (inactive)	92% (inactive)	110% (inactive)	99.8% (inactive)	6.5% (inactive)	93.3	99.8	-4.67% (inactive)	9.68% (inactive)

Compound	viability [1] [%]	Her2 level [2]	viability [3]	viability [4]	viability [5]	differential viability (reversal) ([6]; H69AR cells + 2 uM doxorubicin)	viability [6, 9] [%]	viability [6, 10] [%]	inhibition [7]	inhibition [8]
COc1ccc(-c2ccc(CCC(=O)O)n2NC(=O)c2cccs2)cc1	122	92% (inactive)	122% (inactive)	95.5% (inactive)	101% (inactive)	3% (inactive)	98.3	101	-2.76% (inactive)	2.06% (inactive)
CN1CCN(C(=O)CCC(=O)c2ccc(F)cc2)CC1	114	79.5% (inactive)	114% (inactive)	96.4% (inactive)	94.8% (inactive)	7.6% (inactive)	87.2	94.8	-8.53% (inactive)	-3.77% (inactive)
CCOc1cc(N2CCOCC2)c(OCC)cc1NC(=O)CSc1cccc[n+]1[O-]	128	93% (inactive)	128% (inactive)	94% (inactive)	86.8% (inactive)	1.93% (inactive)	84.8	86.8	-5.26% (inactive)	-4% (inactive)
O=C(NCc1ccco1)C1CCN(S(=O)(=O)N2CCC3(CC2)OCCO3)CC1	99.5	92% (inactive)	99.5% (inactive)	118% (inactive)	100% (inactive)	14.2% (inactive)	85.8	100	-6.89% (inactive)	-7.17% (inactive)
CCOC(=O)c1ccc2[nH]c(C)c(CN3CCN(C)CC3)c(=O)c2c1	114	81% (inactive)	114% (inactive)	97.9% (inactive)	91.4% (inactive)	-0.335% (inactive)	91.8	91.4	-7.03% (inactive)	2.79% (inactive)
CCOC(=O)C1CCCN(C(=O)c2cc(=O)c3ccccc3o2)C1 (stereo not given)	94.5	87% (inactive)	94.5% (inactive)	95.2% (inactive)	97.3% (inactive)	-4.92% (inactive)	102	97.3	-2.89% (inactive)	-0.95% (inactive)
O=C(NCCCn1ccnc1)c1cnn2c1NC(c1ccccc1)CC2C(F)(F)F (stereo not given)	93.5	139% (inactive)	93.5% (inactive)	88.5% (inactive)	105% (inactive)	1.64% (inactive)	103	105	-0.26% (inactive)	-15% (inactive)
CCOC(=O)C(NC(C)=O)(NS(=O)(=O)c1ccccc1)C(F)(F)F (stereo not given)	122	101% (inactive)	122% (inactive)	101% (inactive)	100% (inactive)	5.89% (inactive)	94.2	100	-4.16% (inactive)	1.59% (inactive)
Cc1ccccc1-n1c(=O)c2ccccc2n2nnnc12	80	112% (inactive)	80% (inactive)	101% (inactive)	93% (inactive)	-1.09% (inactive)	94.1	93	0% (inactive)	-15.6% (inactive)
COc1ccc(Br)cc1C(=O)Nc1nnn(C)n1	81.5	106% (inactive)	81.5% (inactive)	106% (inactive)	104% (inactive)	10.9% (inactive)	93.2	104	3.95% (inactive)	30.5% (active)
COc1ccc(C(=O)NCc2nnc(SCC(=O)Nc3cc(C)cc(C)c3)o2)cc1OC	89.5	102% (inactive)	89.5% (inactive)	99.6% (inactive)	89.3% (inactive)	7.32% (inactive)	82	89.3	0.13% (inactive)	1.33% (inactive)
Cc1nc(Nc2nc(=O)c3ccccc3n2C)nc2c(C)cccc12	122	98% (inactive)	122% (inactive)	89.5% (inactive)	86.1% (inactive)	-12.9% (inactive)	99	86.1	-2.89% (inactive)	2.54% (inactive)
CN1C(=O)CC(C(=O)Nc2ccc(F)cc2)SC1=Nc1ccc2c(c1)OCO2 (stereo not given)	88	73% (inactive)	88% (inactive)	95% (inactive)	82.5% (inactive)	2.84% (inactive)	79.6	82.5	-7.16% (inactive)	0.83% (inactive)
CCn1c(C(=O)OC)cc2c1ccn2-c1ccc(F)cc1	91	80.5% (inactive)	91% (inactive)	86.1% (inactive)	83% (inactive)	7.09% (inactive)	75.9	83	-5.13% (inactive)	-1.82% (inactive)
O=C(Nc1ccc2oc(-c3ccncc3)nc2c1)c1cccs1	96	112% (inactive)	96% (inactive)	88.9% (inactive)	79.6% (inactive)	0.7% (inactive)	78.9	79.6	-2.76% (inactive)	2.3% (inactive)
CC(=O)c1cccc(S(=O)(=O)N2CCC(n3nnc4cc(F)ccc43)CC2)c1	88	92.5% (inactive)	88% (inactive)	92.9% (inactive)	93.9% (inactive)	8.11% (inactive)	85.8	93.9	-5.14% (inactive)	-2.62% (inactive)

— PubChem BioAssay
